# Results taken from ChEMBL document CHEMBL4428090, “Modeling, Synthesis, and Biological Evaluation of Potential Retinoid X Receptor (RXR)-Selective Agonists: Analogues of 4-[1-(3,5,5,8,8-Pentamethyl-5,6,7,8-tetrahydro-2-naphthyl)ethynyl]benzoic Acid (Bexarotene) and 6-(Ethyl(5,5,8,8-tetrahydronaphthalen-2-yl)amino)nicotinic Acid (NEt-TMN)” (J Med Chem, 2016).
# The source made the active and inactive calls. No cut-off for these calls is given here.
# How the values were obtained:
# Homo sapiens = species on record: Homo sapiens; test: Selectivity index, ratio of agonist activity at human RARalpha expressed in HEK293 cells assessed as increase in RARE-mediated transcription relative to bexarotene to agonist activity at human RXRalpha expressed in human HCT116 cells assessed as increase in RXRE-mediated transcription relative to bexarotene; assay type: cell-based
# Method in brief: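 HEK293 cells (60,000/well) transfected for 24 h with 250 ng pTK-DR5(X2)-Luc, 25 ng human RARα and 20 ng renilla. Treated 24 h at 100 nM; activity expressed as a percentage of all-trans-retinoic acid. This RARE activity is divided by 100 nM RXRE activity, with the bexarotene ratio set to 1.0.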
# [1] = biological target: T1, Retinoic acid receptor RXR-alpha (Homo sapiens) (UniProt P19793); test: Agonist activity at human RXRalpha expressed in human HCT116 cells assessed as increase in RXRE-mediated transcription at 1000 nM incubated for 24 hrs by RXRE luciferase reporter gene assay relative to bexarotene; assay type: cell-based
# T1 sequence (whole entry): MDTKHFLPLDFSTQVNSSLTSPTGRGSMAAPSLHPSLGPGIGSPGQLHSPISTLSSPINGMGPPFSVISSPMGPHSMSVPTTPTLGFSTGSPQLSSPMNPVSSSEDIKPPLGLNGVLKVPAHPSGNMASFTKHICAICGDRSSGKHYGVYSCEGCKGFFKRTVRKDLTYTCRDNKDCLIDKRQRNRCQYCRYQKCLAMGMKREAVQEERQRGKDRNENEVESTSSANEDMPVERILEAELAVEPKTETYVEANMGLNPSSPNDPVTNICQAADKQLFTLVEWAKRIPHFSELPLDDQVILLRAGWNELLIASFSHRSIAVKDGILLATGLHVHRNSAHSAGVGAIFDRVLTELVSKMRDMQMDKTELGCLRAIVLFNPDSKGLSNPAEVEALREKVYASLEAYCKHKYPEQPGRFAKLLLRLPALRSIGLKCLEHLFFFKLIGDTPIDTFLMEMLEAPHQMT
# Method in brief: (§1)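 HCT-116 cells (80,000/well) co-transfected for 24 h with 250 ng RXRE-luciferase reporter (DR1 element from the rat cellular retinol binding protein II gene), 25 ng pSG5-human RXRα and 20 ng renilla. Dosed 24 h at 25, 100 or 1000 nM final; ethanol or DMSO vehicle 0.1%. Dual-luciferase read-out. Three independent assays in triplicate; bexarotene = 100%.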
# HuT78 = test: Growth inhibition of human HUT78 cells at 200 nM incubated for 72 hrs by MTS assay relative to bexarotene; assay type: functional; settings: HuT78, 72 h, read-out: GI
# Method in brief: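 Hut78 cells in RPMI with 10% FBS at 37°C, 5% CO2. Plated 7,500 cells/well and immediately dosed at 200 nM for 72 h. MTS read at A490; percent inhibition with media control set to 0.0, compared with bexarotene set to 100%. Mean of three independent experiments.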
# [2] = biological target: T2, Retinoid X receptor (Homo sapiens) (UniProt P28702+P48443+P19793); test: Agonist activity at human RXR binding domain and activation domain expressed in human HCT116 cells assessed as rexinoid activity at 1000 nM incubated for 24 hrs by luciferase reporter gene based mammalian two-hybrid assay relative to bexarotene; assay type: cell-based
# Method in brief: (§2)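 HCT-116 cells plated overnight (80,000/well, DMEM with 10% FBS), co-transfected for 24 h with human RXR binding-domain (bait) and activation-domain (prey) vectors, pFR-Luc Gal4 reporter and renilla control. Treated 24 h at 25, 100 or 1000 nM final; vehicle ethanol or DMSO 0.1%. Dual-luciferase read-out. Three independent assays in triplicate; bexarotene set to 100%.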
# [3] = biological target: T1, Retinoic acid receptor RXR-alpha (Homo sapiens); test: Agonist activity at human RXRalpha expressed in human HCT116 cells assessed as increase in RXRE-mediated transcription at 25 nM incubated for 24 hrs by RXRE luciferase reporter gene assay relative to bexarotene; assay type: cell-based; method in brief: as §1
# [4] = biological target: T2, Retinoid X receptor (Homo sapiens); test: Agonist activity at human RXR binding domain and activation domain expressed in human HCT116 cells assessed as rexinoid activity at 100 nM incubated for 24 hrs by luciferase reporter gene based mammalian two-hybrid assay relative to bexarotene; assay type: cell-based; method in brief: as §2
# Retinoid X receptor = biological target: T3, Retinoid X receptor (Homo sapiens, UniProt P28702+P48443+P19793); test: Agonist activity at human RXR binding domain and activation domain expressed in human HCT116 cells assessed as rexinoid activity incubated for 24 hrs by luciferase reporter gene based mammalian two-hybrid assay; assay type: cell-based
# T3 sequence (P28702 whole entry): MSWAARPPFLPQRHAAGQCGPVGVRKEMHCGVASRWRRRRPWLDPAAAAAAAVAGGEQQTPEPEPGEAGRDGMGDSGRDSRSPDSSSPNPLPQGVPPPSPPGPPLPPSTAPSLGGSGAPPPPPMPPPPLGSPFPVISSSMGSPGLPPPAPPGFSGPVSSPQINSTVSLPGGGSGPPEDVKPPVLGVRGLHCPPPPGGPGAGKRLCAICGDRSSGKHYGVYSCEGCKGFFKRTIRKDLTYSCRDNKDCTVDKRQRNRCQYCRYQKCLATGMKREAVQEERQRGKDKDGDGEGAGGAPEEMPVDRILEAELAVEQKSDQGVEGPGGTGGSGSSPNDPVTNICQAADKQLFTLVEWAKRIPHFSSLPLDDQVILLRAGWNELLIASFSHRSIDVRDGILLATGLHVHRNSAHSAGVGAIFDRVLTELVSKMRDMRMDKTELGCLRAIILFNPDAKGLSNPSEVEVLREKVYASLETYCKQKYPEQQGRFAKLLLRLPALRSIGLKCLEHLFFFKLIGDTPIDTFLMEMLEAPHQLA
# T3 sequence (P48443 whole entry): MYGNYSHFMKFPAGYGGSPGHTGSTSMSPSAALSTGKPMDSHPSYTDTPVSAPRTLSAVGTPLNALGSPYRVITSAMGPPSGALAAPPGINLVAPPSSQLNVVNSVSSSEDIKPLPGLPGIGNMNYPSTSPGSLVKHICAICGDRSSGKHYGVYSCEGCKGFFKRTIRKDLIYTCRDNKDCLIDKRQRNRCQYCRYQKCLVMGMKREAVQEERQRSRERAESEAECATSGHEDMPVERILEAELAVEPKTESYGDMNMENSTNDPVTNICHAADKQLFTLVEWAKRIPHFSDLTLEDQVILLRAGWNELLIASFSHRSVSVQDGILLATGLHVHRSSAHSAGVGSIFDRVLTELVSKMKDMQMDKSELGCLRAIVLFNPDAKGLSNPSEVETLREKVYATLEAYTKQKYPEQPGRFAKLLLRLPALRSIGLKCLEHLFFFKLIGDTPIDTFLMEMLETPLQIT
# T3 sequence (P19793 whole entry): T1 sequence (whole entry)
# [5] = biological target: T2, Retinoid X receptor (Homo sapiens); test: Agonist activity at human RXR binding domain and activation domain expressed in human HCT116 cells assessed as rexinoid activity at 25 nM incubated for 24 hrs by luciferase reporter gene based mammalian two-hybrid assay relative to bexarotene; assay type: cell-based; method in brief: as §2
# [6] = Lipid risk index, ratio of agonist activity at human RXRalpha/LXRalpha expressed in human HCT116 cells assessed as reduction in SREBP-mediated transcription activity to agonist activity at human RXRalpha expressed in human HCT116 cells assessed as increase in RXRE-mediated transcription
# Method in brief: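 Lipid risk index: SREBP-promoter luciferase activity (HCT116, LXRα-transfected, 100 nM compound with or without 100 nM TO901317, 24 h) divided by RXRE activity at 100 nM. The SREBP:RXRE ratio for bexarotene is set to 1.0.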
Structure (SMILES),Activity [1],Activity [2],Activity [3],Activity [4],EC50 (Retinoid X receptor),fold change (FC) [5],Activity [5],fold change (FC) ([4]; in the assay text read “relative to activity at 25 nM” for “relative to bexarotene”),Ratio (Homo sapiens),inhibition of growth at 0.2 µM (HuT78),Ratio [6]
CCN(c1ccc(C(=O)O)c(F)c1)c1cc2c(cc1C)C(C)(C)CCC2(C)C,Active,51 to 56%,27 to 66%,Active,33.8 nM,–,140 to 150%,–,0.35 to 0.37,55 to 80%,0.48 - 0.65
CCN(c1ccc(C(=O)O)cc1)c1cc2c(cc1C)C(C)(C)CCC2(C)C,Active,51 to 56%,27 to 66%,Active,7.9 nM,–,140 to 150%,–,0.35 to 0.37,35 to 51%,0.48 - 0.65

# Continued, in another order:
Activity [1],Activity [2],Activity [3],Activity [4],EC50 (Retinoid X receptor),fold change (FC) [5],Activity [5],fold change (FC) ([4]; in the assay text read “relative to activity at 25 nM” for “relative to bexarotene”),Structure (SMILES),Ratio (Homo sapiens),inhibition of growth at 0.2 µM (HuT78),Ratio [6]
20 to 43%,35 to 58%,27 to 66%,135 to 146%,13.8 nM,2,–,–,CCN(c1ccc2c(c1)C(C)(C)CCC2(C)C)c1ccc(C(=O)O)cn1,> 0.5,> 85%,0.49 - 0.51
20 to 43%,35 to 58%,–,–,364.3 nM,–,11.3%,5 to 16,CCN(c1ccc2c(c1)C(C)(C)CCC2(C)C)c1cnc(C(=O)O)cn1,> 0.5,35 to 51%,0.48 - 0.65
20 to 43%,35 to 58%,27 to 66%,135 to 146%,18.2 nM,2,–,–,CCN(c1ncc(C(=O)O)cn1)c1cc2c(cc1C)C(C)(C)CCC2(C)C,0.35 to 0.37,55 to 80%,0.49 - 0.51
